A selection: hits, their analogues and other compounds. The true share with any hit is near 4.8%.
Pyk2 oligo antag: antagonists of human Pyk2 oligomerization; z-score (the deposit names both 25 µM and 10 µM); Q14289; hit rate 0.83% among 99,000; Q293 cells, Pyk2 FERM NanoBiT luminescence; hits give low values;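 active = Z-score of -3 or lower, scaled per plate to the spread of control and sample wells; inactive = z-score above -3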;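 also: negative z-score means lost luminescence so less FERM oligomerization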
RORA act: RORA (human) activation; CHO-K1 Gal4-RORA LBD luciferase reporter, luminescence; percent increase over mock-subtracted basal signal; activation, % at 10 µM; hit rate 1.5% among 65,000; AID 560;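 active = activation above the mean of all tested compounds plus 3 SD, cut at about 49% in these data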
Target sequence (P35398 whole entry, looked up, the tested form may be a part): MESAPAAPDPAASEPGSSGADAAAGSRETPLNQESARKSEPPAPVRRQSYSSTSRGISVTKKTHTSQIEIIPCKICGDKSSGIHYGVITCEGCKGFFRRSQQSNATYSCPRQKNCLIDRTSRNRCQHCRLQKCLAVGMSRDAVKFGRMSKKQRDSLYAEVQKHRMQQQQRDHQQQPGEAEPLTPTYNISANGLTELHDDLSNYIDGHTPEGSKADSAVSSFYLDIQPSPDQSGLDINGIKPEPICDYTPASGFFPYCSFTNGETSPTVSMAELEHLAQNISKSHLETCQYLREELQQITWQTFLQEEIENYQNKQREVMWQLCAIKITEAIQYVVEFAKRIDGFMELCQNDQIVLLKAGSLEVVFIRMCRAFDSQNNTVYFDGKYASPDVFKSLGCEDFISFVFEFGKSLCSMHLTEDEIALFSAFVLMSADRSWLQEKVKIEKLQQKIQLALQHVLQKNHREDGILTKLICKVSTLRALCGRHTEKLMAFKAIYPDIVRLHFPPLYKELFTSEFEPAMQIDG
ERa coact pot: enhances coactivator binding to human estrogen receptor alpha. TR-FRET ERalpha-LBD/SRC-Cy5 coactivator binding, 2 h; 100 = basal binding, no effect. hit rate 1.3% among 86,000. coactivator binding (% of control), % at 25.6 µM. AID 639; in the data active = activity above about 200%;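 also: binding measured in presence of low estradiol as agonist stimulus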
SF1 activator: activates the human nuclear receptor SF-1; activation, % at 10 µM; hit rate 1.9% among 65,000; Q13285; CHO-K1 Gal4-SF-1 LBD luciferase reporter; % increase over DMSO SF-1-specific signal; AID 522;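 active = activation above the mean activation of all tested compounds plus 3 SD, cut at about 50% in these data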
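System: CHO-K1 cells with Gal4–hSF-1 LBD chimera plus Gal4-driven luciferase; quantity: 4,000 CHO-K1 cells per well; compound: one dose, 10 µM compound, 1% DMSO; times: 20 h compound treatment, 37 °C; measured by: SteadyLite luciferase luminescence; read-out: percent activation versus DMSO; benchmarks: DMSO and mock-transfected background; replicates: one test per compound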
ERb SRC1 inh: ER-beta (human) coactivator binding inhibition. Q92731. TR-FRET ER-beta LBD / SRC1-Cy5 peptide binding; receptor agonist-loaded with 1 µM estradiol. inhibition, % at 25.6 µM. hit rate 1.3% among 86,000. AID 633;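 active = compounds whose percent inhibition of the receptor-coactivator binding signal exceeds about 50% in the single-dose screen, limit read from the data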
ERa coact inh: ER-alpha (human) coactivator binding inhibition; P03372; TR-FRET ER-alpha LBD / SRC-1 peptide, estradiol-bound; inhibition, % at 25.6 µM; hit rate 1.7% among 86,000; AID 629; in the data active = inhibition above about 50%
Each line names hits and unclear results; the compound was inactive in the other large screens; [ ] = another dose, or the depositor's remark.

Nc1n[nH]c(-c2ccccc2)n1	none (no result: RORA act, SF1 activator)
Cc1sc(NC(=O)c2cccs2)nc1-c1ccccc1	none
Cc1cc(C)c2cc(C#N)c(N3CCCC3)nc2c1	ERa coact inh 51[fluorescence artefact?]
CCOC(=O)Cc1nn(C)c(=O)c2ccccc12	ERb SRC1 inh 63
CCOC(=O)c1sc(NC(=O)C2C3C=CC(C3)C2C(=O)O)nc1C (configuration not stated)	none (no result: RORA act, SF1 activator)
CC(=O)c1cnc2cc(-c3ccc(C)cc3)nn2c1C	none (no result: RORA act, SF1 activator)
COc1ccccc1C(=O)Nc1c2c(nn1-c1cccc(C)c1C)CS(=O)C2 (configuration not stated)	none
CNc1cccccc1=S	ERa coact inh 96[fluorescence artefact?]
N#CCCS(=O)(=O)c1nnnn1-c1ccccc1	ERb SRC1 inh 58, ERa coact inh 61 (no result: Pyk2 oligo antag)
CCc1nc(SCC(N)=O)c2c(=O)n(C)c(=O)n(C)c2n1	none (no result: Pyk2 oligo antag)
Nc1ncnc(Nc2ccccc2C(F)(F)F)n1	ERa coact pot 666[fluorescence artefact?]
CCC(=O)Nc1ccc(NC(=O)CSc2nnnn2C(C)C)cc1	none
CCc1ccc(N2CC(C(=O)NCc3ccco3)CC2=O)cc1 (configuration not stated)	none (no result: RORA act, SF1 activator)
COc1ccc(CCN2C(=O)c3[nH]nc(-c4ccccc4O)c3C2c2cccc(O)c2)cc1OC (configuration not stated)	Pyk2 oligo antag -3.78
COc1ccc(C2C=C(c3ccccc3)Nc3ncnn32)cc1 (configuration not stated)	ERb SRC1 inh 86[fluorescence artefact?]
CCOc1ccccc1CNC(=O)Cn1c(=O)oc2ccccc21	ERb SRC1 inh 55[fluorescence artefact?] (no result: Pyk2 oligo antag, RORA act, SF1 activator)
COc1ccc(NC(=O)CSc2nnc(-c3cccnc3)n2Cc2ccco2)c(OC)c1	none
Clc1ccc(-n2ncc3c(NCc4ccco4)ncnc32)cc1	RORA act 65, SF1 activator 76
CCOC(=O)c1c(C)[nH]c(C(=O)COC(=O)C2CC2C)c1C (configuration not stated)	SF1 activator 54
Cc1ccccc1Nc1ncnc2c1cnn2-c1ccccc1	none (no result: Pyk2 oligo antag)
O=C(c1ccccc1)c1nn(-c2ccc(Cl)cc2)cc1C(=O)c1cc2ccccc2oc1=O	none (no result: RORA act, ERa coact pot, SF1 activator, ERb SRC1 inh, ERa coact inh)
CCNC(=O)CSc1ncnc2sccc12	ERa coact inh 66[fluorescence artefact?] (no result: RORA act, SF1 activator)
COc1cccc(/C=C2\N=C(c3c(-c4ccccc4)noc3C)OC2=O)c1OC	ERa coact inh 68 (no result: RORA act, SF1 activator)
CCCCc1ccc(-c2ccc(Br)cc2O)nc1	none (no result: RORA act, SF1 activator)
COC(=O)c1ccccc1NC(=O)c1cc2ncc(Br)cn2n1	ERa coact pot 579.1[fluorescence artefact?]
Fc1cccc(-c2cc3nc4c(c(N5CCOCC5)n3n2)CCCC4)c1	Pyk2 oligo antag -3.2
Clc1cc(Cl)cc(CSc2nnc(-c3sccc3-n3cccc3)o2)c1	none (no result: RORA act, ERa coact pot, SF1 activator, ERb SRC1 inh, ERa coact inh)
CC(C)c1nnc(N2C(=O)c3oc4ccccc4c(=O)c3C2c2ccco2)s1 (configuration not stated)	none (no result: ERa coact pot, ERb SRC1 inh, ERa coact inh)
CCCn1c(SCC(=O)NC2CCCCC2C)n[nH]c1=O (configuration not stated)	none (no result: RORA act, SF1 activator)
C/C(N)=C(/C#N)C(=O)CSc1nc2ccc(C)cc2[nH]1	SF1 activator 77, ERb SRC1 inh 57[fluorescence artefact?]
CCCCc1ccc(-c2ccc(C)cc2O)nc1	ERa coact pot 203[fluorescence artefact?]
O=c1c([N+](=O)[O-])c(NC2CCCCC2)c2ccccc2n1-c1ccccc1	Pyk2 oligo antag -3.67 (no result: RORA act, SF1 activator)
Cn1c(-n2c(CCN3C(=O)c4ccccc4C3=O)nc3ccccc3c2=O)nc2ccccc21	RORA act 57 (no result: Pyk2 oligo antag)
COc1ccccc1OCc1nnc(SCC(=O)NCc2ccco2)n1Cc1ccco1	ERa coact pot 207[fluorescence artefact?]
Cc1ccc(-c2nnn(CC(=O)Nc3cccc4cccnc34)n2)o1	none
Cc1c(NC(=O)c2ccc3c(c2)OCO3)cccc1-c1nc2ccccc2o1	none
Cc1ccc(S(=O)(=O)N2CCCN(S(=O)(=O)c3ccc4c(c3)OCCO4)CC2)cc1	Pyk2 oligo antag -3
Cc1[nH]c(C(=O)N2CCCCC2)c(C)c1C(=O)NC1CCCCC1	none (no result: Pyk2 oligo antag)
O=C(Nc1ccc2c(c1)OCCO2)c1c(F)cccc1F	SF1 activator 56
CN1CCN(C2OC(=O)c3ccccc32)CC1 (configuration not stated)	none (no result: RORA act, SF1 activator)
CCOC(=O)c1ccc(NC(=O)C2(c3ccccc3)CCOCC2)cc1	none (no result: RORA act, SF1 activator)
O=C(Cn1ncc2c(=O)oc3ccccc3c21)NC1CC1	none (no result: ERa coact pot, ERb SRC1 inh, ERa coact inh)
CC(C(=O)N1CCC(C(N)=O)CC1)N(c1ccc(Oc2ccccc2)cc1)S(C)(=O)=O (configuration not stated)	none (no result: RORA act, SF1 activator)
Cc1ccc(-c2nc(Nc3ccccc3)n[nH]2)cc1	RORA act 63, SF1 activator 64
